PMI activator: activators of human phosphomannose isomerase | activation factor at 20 µM | actives 0.005% (n = 190,000) | P34949 | AID 1214 | purified human PMI, coupled resazurin fluorescence, 20 min; stronger effect = higher value; 1 = vehicle control, 0 substrate-free wells;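 active means activation factor of 2 or more at 20 µM, relative to plate controls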
Target sequence (P34949 whole entry, looked up): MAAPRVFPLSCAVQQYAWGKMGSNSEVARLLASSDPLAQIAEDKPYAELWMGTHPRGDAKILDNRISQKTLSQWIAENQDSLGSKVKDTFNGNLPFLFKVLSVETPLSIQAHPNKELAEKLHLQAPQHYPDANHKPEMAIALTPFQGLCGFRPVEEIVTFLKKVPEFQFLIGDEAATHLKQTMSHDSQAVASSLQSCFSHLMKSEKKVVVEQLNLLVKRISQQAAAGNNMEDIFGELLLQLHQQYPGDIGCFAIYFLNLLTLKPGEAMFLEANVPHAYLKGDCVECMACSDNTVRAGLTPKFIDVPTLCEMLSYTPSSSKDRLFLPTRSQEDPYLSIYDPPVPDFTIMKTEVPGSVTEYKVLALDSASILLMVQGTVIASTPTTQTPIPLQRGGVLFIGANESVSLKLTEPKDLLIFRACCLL
GSH bead fluor: GSH bead compound fluorescence profile; GSH beads flow cytometry, compound fluorescence 488/530 nm; stronger effect = higher value; fluorescence (KMESF) at 10 µM; actives 0.25% (n = 190,000); in the data active means fluorescence above about 89;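 further: glutathione beads carrying GST-tagged Bcl family fusion proteins plus one bare bead set; values are compound well signal with DMSO vehicle wells as background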
Avidin fluor: compound fluoresces at 488/530 nm on avidin beads; actives 0.38% (n = 220,000); fluorescence (KMESF) at 10 µM; compound fluorescence 488/530 nm, flow cytometry; stronger effect = higher value; in the data active means fluorescence above about 47
PMI act hi M6P: increases human PMI activity with near-saturating mannose 6-phosphate; P34949; actives 0.34% (n = 190,000); activation factor at 20 µM; coupled PMI enzyme assay, resazurin fluorescence, 20 min; stronger effect = higher value; 1 = untreated enzyme, 0 = substrate-free blank;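 active means activation factor of 2 or more at 20 µM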
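Technique: Diaphorase-driven resazurin-to-resorufin fluorescence, excitation 544, emission 590 nm | Assay system: Human PMI in coupled enzyme assay | Times: Enzyme reaction with compound 20 min at room temperature | Medium: HEPES-buffered pH 7.4 with magnesium and detergent | Reagent: Mannose-6-phosphate 1.0 mM (near-saturating) plus 0.22 mM NADP+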
p47phox inh: blocks human p47phox regulatory protein of NADPH oxidases | actives 0.53% (n = 220,000) | P14598 | inhibition, % at 24.7 µM | p47phox/p22phox peptide binding, fluorescence polarization, 2 h;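 active means inhibition above about 30%, limit read from the data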;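 further: 0% = p47phox with labelled peptide and 100% = labelled peptide alone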
Diaphorase act: diaphorase activation or chemical reduction counter-screen; Diaphorase/resazurin coupled assay, resorufin fluorescence, 16 min; stronger effect = higher value; 1 = vehicle wells, 0 = NADH-free wells; activation factor at 20 µM; actives 0.005% (n = 190,000); AID 1229;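 active means diaphorase activity raised at least twofold by the compound at 20 µM; inactive means activation factor below 2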
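System – purified diaphorase enzyme from Clostridium kluyveri · Input – enzyme 0.07 U/mL final · Also added – final NADH 0.114 mM, resazurin 0.1 mM · Measured by – fluorescence of resorufin, 544 nm excitation, 590 nm emission · Timing – 16 min enzyme reaction, ambient temperature · Measure – resorufin increase flagging diaphorase activators or reducers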
Active calls of the source: *; nt = no result given; + = active, no number; ! = not active in a repeat. In the library only some 1.4% were active in any assay of this set; here they are far more common.

SMILES	PMI activator	GSH bead fluor	Avidin fluor	PMI act hi M6P	p47phox inh	Diaphorase act
CC(C)NC(=O)COC(=O)c1ccc(Oc2ccccc2)cc1	1	265*	9	1	-8	0.9
Cc1sc2ncnc(N3CCCCC3)c2c1C	1	16	6	1	-14	0.9
Nc1nc(SC2c3cccc4cccc(c34)C2NS(=O)(=O)c2ccccc2)n[nH]1 (centres undefined)	1	6	12	1.1	-8	0.9
Cc1nc(SCC(=O)c2c(C)[nH]c3ccccc23)c2c(=O)n(C)c(=O)n(CC(C)C)c2n1	1	nt	nt	1.1	nt	1
O=C(CCCc1nc(-c2ccccc2)no1)N1CCOCC1	1	248*	3	1	-2	1
COc1ccc(CNc2cc([N+](=O)[O-])ccc2OC)cc1	1	10	12	1	-20	0.9
COC(=O)c1ccc(Nc2nc(C)cc(C)n2)cc1	0.9	14	42	0.9	-11	0.9
CN([C@@H](Cc1ccc(OS(=O)(=O)c2cccc3cnccc23)cc1)C(=O)N1CCN(c2ccccc2)CC1)S(=O)(=O)c1cccc2cnccc12	0.9	20	8	0.8	-31	0.7
COc1ccc(C(=O)/C=C/C(=O)N(CC(=O)NC2CCCCC2)Cc2ccccc2)c(O)c1	0.9	17	7	1	30*	0.9
CC(=O)Nc1ccc(C(=O)OCC(=O)NC(=O)NC2CCCCC2)cc1	1	6	15	0.9	133*	0.8
CCN(CC)c1nc(N)nc(N(c2ccccc2)c2ccccc2)n1	1	21	73*	1.1	-17	0.9
COc1cc(OC)cc(C(=O)N2CCN(C(=O)COc3ccc4ccccc4c3)CC2)c1	1	39	6	1	-19	0.9
c1ccc(CNc2nc(NCc3ccccc3)c3ccccc3n2)cc1	nt	nt	28	nt	88*	nt
Clc1ccc(N/N=C/c2cccnc2)cc1	1.6	9	23	2.4*	-9	0.9
CCC(C)(C)C1CCC(=NNc2nc3ccccc3[nH]2)CC1 (centres undefined)	1.7	9	2	2*	-3	1
C/C(=N\NC(=O)C(=O)Nc1cccc(C(F)(F)F)c1)c1ccc(Cl)s1	1	12	32	1	-5	0.9
CCN(CC)C(=O)COC(=O)c1cc(-c2ccco2)nc2ccccc12	1.5	8	18	1.6	46*	0.8
COc1ccc(/C(C)=N/Nc2cccc(C(=O)O)c2)cc1OC	1.6	15	11	2.5*	-2	0.9
Cc1ccc(Nc2nc(N)nc(CN3CCc4ccccc4C3)n2)cc1	0.9	43	6	0.9	77*	1
O=c1cc(N2CCCCC2)c2ccccc2o1	0.9	11	9	0.9	-6	0.9
NS(=O)(=O)c1ccc(NC(=O)CSc2ncn[nH]2)cc1	1	20	5	1	-7	0.9
CN(C)CCCN(C(=O)c1ccco1)c1nc2ccc(F)cc2s1	1.3	15	12	1.2	5	1.1
Cc1ccc(SCCC(=O)N2CCC(C(N)=O)CC2)cc1	0.9	58	5	0.9	-18	0.8
O=C(COc1ccc2ccccc2c1)N1CCN(C(=O)c2cccnc2)CC1	1	17	85*	0.9	-8	0.9
c1ccc(N2CCN(Cc3ccnc4ccccc34)CC2)cc1	1.5	10	6	2*	1	0.9
SMILES	PMI activator	GSH bead fluor	Avidin fluor	PMI act hi M6P	p47phox inh	Diaphorase act
OC(CNCc1ccco1)COc1ccccc1 (centres undefined)	1.1	45	6	1	-1	0.9
O=S(=O)(Nc1ccc(Cl)cc1)c1ccc2c(c1)CCO2	nt	nt	62*	nt	-15	nt
Cc1nc(SCc2nc3ccccc3[nH]2)c2oc3ccccc3c2n1	0.8	19	133*	0.9	-9	0.9
Cc1cccc(Cc2nnc(CCC(=O)N3CCCC(CN4CCOCC4)C3)o2)c1 (centres undefined)	0.8	11	11	0.9	2	0.8
COC(=O)CN(c1cc(OC)ccc1OC)S(=O)(=O)c1ccc(OC)c(OC)c1	1	19	25	1	-9	0.9
CCOC(=O)c1cnc2ccc(C)cc2c1NCCO	1	12	21	0.9	43*	0.9
